This is a sample that favours compounds with a hit; in the whole collection about 1.3% have one here.
NR2E3 ag-1: agonists of human NR2E3 nuclear receptor; Q9Y5X4; 360,000 compounds, 0.35% hits; inhibition of corepressor binding, % at 3.98 µM; CHO-S Gal4-NCOR/VP16-NR2E3 two-hybrid, luciferase;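 active means inhibition above the mean of all tested compounds plus 3 SD, cut at about 70% in these data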;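 further: 0% = DMSO with NR2E3 transfected cells and 100% = cells lacking NR2E3 construct; higher means lower luciferase signal from less NR2E3 corepressor binding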
PP5 primary: blocks human protein phosphatase 5 activity | purified PP5c, OMFP substrate fluorescence | inhibition, % at 6.7 µM | 320,000 compounds, 0.18% hits;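 active means inhibition above the campaign's mean inhibition across all tested compounds plus 3 SD, cut at about 9.5% in these data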;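 further: 0% = DMSO only and 100% = 100 µM cantharidin control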
Target sequence (P53041 whole entry, looked up): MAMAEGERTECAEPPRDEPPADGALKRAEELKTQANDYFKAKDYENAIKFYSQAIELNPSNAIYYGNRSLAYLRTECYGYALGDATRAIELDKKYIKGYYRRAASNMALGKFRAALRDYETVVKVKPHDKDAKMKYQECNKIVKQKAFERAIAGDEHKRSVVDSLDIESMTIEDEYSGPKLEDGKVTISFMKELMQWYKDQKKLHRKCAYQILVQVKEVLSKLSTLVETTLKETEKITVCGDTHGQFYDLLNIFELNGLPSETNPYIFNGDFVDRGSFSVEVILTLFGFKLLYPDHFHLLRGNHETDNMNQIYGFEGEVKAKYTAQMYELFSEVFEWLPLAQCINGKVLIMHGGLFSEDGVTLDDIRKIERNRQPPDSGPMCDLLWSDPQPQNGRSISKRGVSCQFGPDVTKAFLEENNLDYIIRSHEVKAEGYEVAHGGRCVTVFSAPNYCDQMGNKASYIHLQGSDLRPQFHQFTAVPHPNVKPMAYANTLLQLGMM
PP1 counter: PP1-alpha (human) inhibition in PP5 counter-screen. P62136. purified PP1alpha, OMFP fluorescence. inhibition, % at 6.7 µM. 320,000 compounds, 0.9% hits. AID 2235;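 active means inhibition above the mean inhibition of all tested compounds plus 3 SD, computed separately for each screening campaign, cut at about 15% in these data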
NR2E3 ag-2: activates human photoreceptor nuclear receptor NR2E3. Q9Y5X4. GST-NR2E3/biotin-RetCOR TR-FRET, 1536-well. inhibition of corepressor binding, % at 4.78 µM. 320,000 compounds, 0.12% hits. AID 2300;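 active means percent inhibition above the cutoff of mean plus 3 SD of all tested compounds, set per screening campaign, cut at about 20% in these data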;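 further: 0% = DMSO wells and 100% = biotin wells as full block of FRET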
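Test system: GST-NR2E3 and biotin-RetCOR proteins | Quantity: 1.35 nM GST-tagged NR2E3 final | Medium: Tris pH 7.5 | Also added: 7 nM biotin-RetCOR | Dosing: Compound at 4.8 µM, single dose | Timing: 5 h at 4 °C | Detection: Time-resolved FRET | Read-out basis: Percent inhibition | Benchmarks: Biotin wells as high control, 0.6% DMSO wells as low control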
Numbers without * were called inactive; nt = not tested or not shown.

SMILES	NR2E3 ag-1	PP5 primary	PP1 counter	NR2E3 ag-2
COc1ccccc1-c1cc(C(=O)Nc2c(C)n(C)n(-c3ccccc3)c2=O)no1	19	4	2	2
Cc1cc(C)c(NC(=O)COC(=O)c2cccc3c2C(=O)c2ccccc2C3=O)c(C)c1	-7	4	5	2
CCOc1ccc(C2C(C(=O)c3ccc(C)o3)=C(O)C(=O)N2c2nc(C)c(C(=O)OC)s2)cc1 (centres undefined)	-55	3	17*	8
CC(=O)Nc1ccc(-c2csc(NC(=O)C3CC(=O)N(c4ccc5c(c4)OCCO5)C3)n2)cc1 (centres undefined)	-14	4	16*	2
CC(=O)Nc1ccc(NC(=O)C(C)Oc2ccc(Cl)cc2Cl)cc1 (centres undefined)	10	0	-1	2
O=C(O)c1ccccc1NC(=O)c1ccccc1Nc1ccccc1	1	5	17*	-3
COc1cccc(/C=N/NC(=O)c2cc(-c3cccn3C)n[nH]2)c1O	10	3	16*	0
O=c1[nH]nc(SCc2ccccc2)c(=O)[nH]1	5	0	-3	-2
Cc1ccc(/C=C/C2=Cc3c(sc(NC(=O)CSc4n[nH]c(N)n4)c3C#N)C(C)(C)C2)o1	nt	-8	57*	4
CC(=O)C1=C(O)C(=O)N(c2ccc(O)cc2)C1c1cccc(F)c1 (centres undefined)	-12	-1	2	0
COc1ccc(CN(CC2CCC(C(=O)O)CC2)C(=S)Nc2ccc(C)c(Cl)c2)cc1 (centres undefined)	8	0	3	0
CCOC(=O)c1ccc(/[N+]([O-])=C/c2ccccc2)cc1	-11	-3	-3	0
COc1ccc2nc(Cl)c(/C=N/Nc3ccccn3)cc2c1	-52	-2	16*	0
COc1ccc(NC2=NCC(Cc3ccc(Br)cc3)S2)cc1 (centres undefined)	4	4	16*	0
CCOc1ccc(Nc2oc(-c3ccccc3Cl)nc2C#N)cc1	nt	0	17*	3
CCOc1ncccc1C(=O)OCC(=O)N1CCC(C)CC1	-3	nt	nt	nt
COc1ccc(OC)c(NC(=O)CSc2nnc3ccc(-c4ccccn4)nn23)c1	2	1	1	-4
O=[N+]([O-])c1ccc(-c2nc3ccc([N+](=O)[O-])cc3[nH]2)cc1	-89	2	-2	3
NC(=O)CC(NC(=O)Cc1ccc(Br)cc1)c1ccc(N2CCCCCCC2)c([N+](=O)[O-])c1 (centres undefined)	-13	1	7	1
COC(=O)CCC(=O)OC1(C)C(=O)C=C2C=C(C3CC3)N(c3cccc(C#N)c3)C=C2C1=O (centres undefined)	16	3	4	3
O=S(=O)(Nc1nc(-c2sccc2Cl)cs1)c1cc(Cl)ccc1Cl	99*	2	19*	7
N#C/C(=N\Nc1cccc(Cl)c1)C(=O)c1ccccc1	102*	3	7	5
O=C(O)CSc1cc(C(=O)c2cc(F)ccc2O)cn2c(=O)c3c(-c4ccccc4)csc3nc12	-21	5	17*	1
Cc1c(C(=O)Nc2nc(-c3ccccn3)cs2)oc2ccccc12	34	2	16*	0
Cc1ccc(C)c(OCC(=O)Nc2nonc2NC(=O)COc2cc(C)ccc2C)c1	-17	5	17*	5
SMILES	NR2E3 ag-1	PP5 primary	PP1 counter	NR2E3 ag-2
O=[N+]([O-])/C=C/c1cn(Cc2ccc(Cl)cc2)c2ccccc12	-15	2	16*	-2
COc1cccc2c1[C@@H]1CN(CCCCn3c(=O)[nH]c4c(sc5ncc(-c6ccccc6)nc54)c3=O)C[C@@H]1CO2	8	-3	17*	4
Cc1cc(N2CCCCC2)nc(NCc2ccccc2)n1	45	0	-1	-2
CC1(C)Oc2ccc(C(=O)Nc3ccccc3)cc2N(CC#N)C1=O	-43	1	0	1
CCOc1ccc(OCCSc2nc3ccccc3[nH]2)cc1	10	2	4	1
C=CCN(c1ccccc1)S(=O)(=O)c1cccc(C(=O)Nc2nc3ccccc3[nH]2)c1	9	-3	17*	6
COc1ccccc1OCc1nnc(SCC(=O)c2cc(Cl)ccc2OC)o1	-52	3	17*	0
CCc1ccc(-c2cc(C)no2)cc1S(=O)(=O)N1CCN(c2ccc(C(C)=O)cc2)CC1	2	1	15*	-4
Cc1ccc(S(=O)(=O)NC(=O)c2ccc(-c3ccc(-c4ccccc4)cc3)o2)c(C)c1	nt	3	16*	4
CC[C@@]1(C(=O)OC)N[C@H](CN(C)C(=O)c2ccc(F)cc2)[C@@H]2C(=O)N(Cc3ccccc3)C(=O)[C@@H]21	23	nt	nt	nt
O=C1/C(=C/c2ccccc2F)SC(=S)N1CC(=O)N1CCCCC1c1cccnc1 (centres undefined)	-16	1	13	-3
CCC(=O)N1CCN(c2nc3ccccc3s2)CC1	-107	3	-4	2
O=C(N/N=C/c1cccnc1)/C(=C\c1cccs1)NC(=O)c1ccccc1	-29	-9	-5	-2
O=C(NC(NC(=S)Nc1ccc(Cl)cc1Cl)C(Cl)(Cl)Cl)c1cccc([N+](=O)[O-])c1 (centres undefined)	-17	3	15*	2
COc1ccc(/C=C/C(=O)NC(=S)NNC(=O)Cc2cccs2)cc1	-9	0	20*	1
O=C(Nc1cccnc1)c1ccc(Cl)c(S(=O)(=O)N2CCCCC2)c1	14	1	0	0
OC(c1ccc(Cl)c(F)c1)c1ncc(-c2ccccc2F)[nH]1 (centres undefined)	-16	nt	nt	nt
CN(C[C@H](Cc1ccccc1)N(C[C@H](Cc1cccc2ccccc12)N(CCc1ccccc1)N=O)N=O)N=O	9	4	16*	3
CCCCC(=O)NC(c1ccccc1OC)c1ccc2cccnc2c1O (centres undefined)	-4	4	15*	3
C#CCOCCOCCOCCNc1nc(N2CCN(C(=O)CCCCCCCCCCNC(=O)[C@H](CCCCN)n3cc(CCCC(=O)O)nn3)CC2)nc(N2CCN(C(=O)CCCCCCCCCCNC(=O)[C@H](CCCCN)n3cc(CCCC(=O)O)nn3)CC2)n1	-31	-2	1	2
Cc1ccc(OCC(=O)c2cc(C)n(CC(F)(F)F)c2C)c([N+](=O)[O-])n1	23	1	2	1
CCOC(=O)c1c(NC(=O)Cn2cnc3scc(-c4ccc(C)cc4)c3c2=O)sc(C)c1C	10	1	16*	-1
Cc1ccc(Nc2nc(NCc3cccs3)nc3ccsc23)c(C)c1	35	nt	nt	nt
CC(C)N(Cc1ccccc1)C(=O)COC(=O)C1CCN(S(=O)(=O)c2ccc3c(c2)OCCO3)CC1	-4	0	16*	-6

Screening results (PubChem)
